Measured values as given in ChEMBL document CHEMBL1143323, “Oxidosqualene cyclase from Saccharomyces cerevisiae, Trypanosoma cruzi, Pneumocystis carinii and Arabidopsis thaliana expressed in yeast: a model for the development of novel antiparasitic agents” (Bioorg Med Chem Lett, 2009).

Columns and labels:
[1] = biological target: T1, Lanosterol synthase ERG7 (Saccharomyces cerevisiae S288c, UniProt P38604); experiment: Inhibition of yeast OSC expressed in Saccharomyces cerevisiae SMY8
T1 sequence (P38604 whole entry): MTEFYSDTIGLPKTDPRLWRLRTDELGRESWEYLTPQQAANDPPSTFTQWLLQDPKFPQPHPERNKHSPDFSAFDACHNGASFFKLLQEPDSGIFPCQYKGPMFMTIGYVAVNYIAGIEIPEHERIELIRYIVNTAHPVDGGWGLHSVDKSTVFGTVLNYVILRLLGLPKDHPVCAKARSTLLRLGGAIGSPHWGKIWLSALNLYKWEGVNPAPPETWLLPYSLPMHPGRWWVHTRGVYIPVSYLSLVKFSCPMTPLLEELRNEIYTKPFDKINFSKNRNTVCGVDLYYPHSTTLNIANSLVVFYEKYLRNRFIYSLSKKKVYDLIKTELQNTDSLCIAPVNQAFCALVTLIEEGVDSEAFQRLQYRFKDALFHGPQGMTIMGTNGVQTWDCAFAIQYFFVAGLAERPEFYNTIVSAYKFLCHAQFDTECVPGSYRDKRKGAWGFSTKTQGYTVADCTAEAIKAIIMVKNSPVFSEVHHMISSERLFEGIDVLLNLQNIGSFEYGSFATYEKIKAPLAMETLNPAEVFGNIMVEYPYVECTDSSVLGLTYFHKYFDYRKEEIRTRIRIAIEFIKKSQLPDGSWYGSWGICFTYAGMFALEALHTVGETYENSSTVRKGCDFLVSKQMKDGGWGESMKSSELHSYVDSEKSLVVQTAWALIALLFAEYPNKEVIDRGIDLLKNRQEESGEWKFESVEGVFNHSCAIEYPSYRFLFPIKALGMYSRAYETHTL
In short: (§1)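 Cell-free homogenates of recombinant OSC-defective S. cerevisiae SMY8 strains, each expressing one OSC: lanosterol cyclase from S. cerevisiae, T. cruzi or P. carinii, or cycloartenol cyclase from A. thaliana. Cyclase activity was measured in homogenates with inhibitor present and IC50 derived. Values are means of two separate experiments, each with duplicate incubations; maximum deviation from the mean under 10%.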

[2] = biological target: Cycloartenol synthase (Arabidopsis thaliana, UniProt P38605); experiment: Inhibition of Arabidopsis thaliana cycloartenol synthase expressed in Saccharomyces cerevisiae SMY8; in short: as §1
Cycloartenol synthase, sequence (P38605 whole entry): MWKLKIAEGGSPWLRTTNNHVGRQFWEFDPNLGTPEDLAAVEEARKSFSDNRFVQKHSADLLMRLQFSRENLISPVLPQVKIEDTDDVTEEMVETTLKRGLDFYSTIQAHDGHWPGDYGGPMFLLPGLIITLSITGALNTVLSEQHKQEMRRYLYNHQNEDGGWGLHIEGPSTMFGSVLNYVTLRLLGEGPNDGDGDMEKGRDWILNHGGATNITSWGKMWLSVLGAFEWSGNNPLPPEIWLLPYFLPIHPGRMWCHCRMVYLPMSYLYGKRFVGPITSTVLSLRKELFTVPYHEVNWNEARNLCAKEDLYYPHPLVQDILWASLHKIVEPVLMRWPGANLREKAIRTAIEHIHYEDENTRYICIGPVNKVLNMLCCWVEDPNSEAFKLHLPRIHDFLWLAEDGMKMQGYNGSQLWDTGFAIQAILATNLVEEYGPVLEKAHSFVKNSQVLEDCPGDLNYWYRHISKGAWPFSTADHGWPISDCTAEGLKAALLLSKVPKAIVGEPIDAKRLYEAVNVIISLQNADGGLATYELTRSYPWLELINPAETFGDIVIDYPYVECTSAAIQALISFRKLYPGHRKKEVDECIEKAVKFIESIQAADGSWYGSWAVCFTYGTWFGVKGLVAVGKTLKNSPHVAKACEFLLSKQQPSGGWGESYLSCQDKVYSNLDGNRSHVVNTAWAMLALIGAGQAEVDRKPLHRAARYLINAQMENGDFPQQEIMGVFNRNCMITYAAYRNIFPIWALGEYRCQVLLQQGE

[3] = Inhibition of Pneumocystis carinii OSC expressed in Saccharomyces cerevisiae SMY8; in short: as §1
[4] = biological target: T2, Lanosterol synthase (Homo sapiens, UniProt P48449); experiment: Inhibition of human OSC expressed in Saccharomyces cerevisiae SMY8
T2 sequence (P48449 whole entry): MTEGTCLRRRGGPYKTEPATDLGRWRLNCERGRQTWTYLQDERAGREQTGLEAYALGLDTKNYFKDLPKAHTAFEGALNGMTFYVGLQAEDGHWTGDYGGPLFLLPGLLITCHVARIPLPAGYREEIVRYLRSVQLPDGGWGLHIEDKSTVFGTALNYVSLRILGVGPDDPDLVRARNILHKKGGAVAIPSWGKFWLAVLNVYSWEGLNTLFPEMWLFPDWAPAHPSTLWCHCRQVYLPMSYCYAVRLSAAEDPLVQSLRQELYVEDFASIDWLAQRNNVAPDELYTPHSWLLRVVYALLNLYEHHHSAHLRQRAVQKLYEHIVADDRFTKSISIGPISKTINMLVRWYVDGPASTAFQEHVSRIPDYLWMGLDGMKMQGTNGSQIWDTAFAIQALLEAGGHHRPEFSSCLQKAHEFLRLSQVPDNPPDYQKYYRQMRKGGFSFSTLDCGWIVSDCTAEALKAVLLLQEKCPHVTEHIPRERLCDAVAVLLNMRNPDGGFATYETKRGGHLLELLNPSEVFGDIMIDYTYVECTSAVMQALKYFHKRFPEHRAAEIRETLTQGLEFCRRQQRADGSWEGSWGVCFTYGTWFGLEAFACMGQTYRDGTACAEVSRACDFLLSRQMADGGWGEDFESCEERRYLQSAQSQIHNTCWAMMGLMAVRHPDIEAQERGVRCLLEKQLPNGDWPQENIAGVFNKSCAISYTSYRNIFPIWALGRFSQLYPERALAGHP

[5] = Inhibition of Trypanosoma cruzi OSC expressed in Saccharomyces cerevisiae SMY8; in short: as §1
[6] = Selectivity ratio of IC50 for human OSC to IC50 for Pneumocystis carinii OSC

`C=CCN(C)C/C=C/COc1ccc2c(-c3ccc(Br)cc3)coc2c1` gave an IC50 [1] of 210 nM, an IC50 [2] of 3000 nM and an IC50 [3] of 1200 nM. The IC50 [4] was 90000 nM.

`CCN(CCO)C(C)(C)C#Cc1ccc2c(-c3ccc(Br)cc3)nsc2c1` gave an IC50 [1] of 2200 nM, an IC50 [5] of 4200 nM and an IC50 [2] of 1250 nM. For the same molecule, the IC50 [3] was 1000 nM and the IC50 [4] was 11500 nM.

In the case of `C=CCN(C)CCCCCCOc1ccc(C(=O)c2ccc(Br)cc2)c(F)c1`, the IC50 [1] is reported as 210 nM, the IC50 [5] is reported as 900 nM and the IC50 [2] is reported as 1750 nM. For the same molecule, the IC50 [3] was 340 nM.

In the case of `Brc1ccc(-c2nsc3cc(OCCCCN4CCOCC4)ccc23)cc1`, the IC50 [1] is reported as 600 nM, the IC50 [5] is reported as 1100 nM and the IC50 [2] is reported as 480 nM. For the same molecule, the IC50 [3] was 70 nM and the IC50 [4] was 120 nM.

With `CCN(CCO)CCCC#Cc1ccc2c(-c3ccc(Br)cc3)nsc2c1` the IC50 [1] was 5000 nM, the IC50 [5] was over 10000 nM and the IC50 [2] was 1700 nM. It also gave an IC50 [3] of 2250 nM and an IC50 [4] of 230 nM.

`C=CCN(C)CCCCC[C@H]1CC[C@H](N(C)S(=O)(=O)c2ccc(C(F)(F)F)cc2)CC1` gave an IC50 [1] of 300 nM, an IC50 [5] of 300 nM and an IC50 [2] of 440 nM. For the same molecule, the IC50 [3] was 120 nM and the IC50 [4] was 100 nM.

Work on `CC(=O)N(CCO)CCCCOc1ccc2c(-c3ccc(Br)cc3)nsc2c1` yielded an IC50 [1] of 100000 nM, an IC50 [5] of 5500 nM and an IC50 [2] of 800 nM. The IC50 [4] was over 1000 nM.

`CCN(CC)C1(CCCC[C@H]2CC[C@H](N(C)S(=O)(=O)c3ccc(C(F)(F)F)cc3)CC2)CC1` showed an IC50 [1] of 500 nM, an IC50 [5] of 400 nM and an IC50 [2] of 320 nM. The IC50 [3] was 1300 nM and the IC50 [4] was 440 nM.

`Brc1ccc(-c2nsc3cc(CCCCCN4CCOCC4)ccc23)cc1` showed an IC50 [1] of 400 nM, an IC50 [5] of 1100 nM and an IC50 [2] of 650 nM. It also gave an IC50 [3] of 50 nM and an IC50 [4] of 100 nM.

Molecule `CCN(CC)C(=O)CCCC[C@H]1CC[C@H](N(C)S(=O)(=O)c2ccc(C(F)(F)F)cc2)CC1` has an IC50 [1] of over 100000 nM, an IC50 [5] of over 100000 nM and an IC50 [2] of 2000 nM. For the same molecule, the IC50 [3] was over 100000 nM and the IC50 [4] was over 10000 nM.

Molecule `CCN(CCO)CCCCC[C@H]1CC[C@H](N(C)C(=O)Oc2ccc(Cl)cc2)CC1` has an IC50 [1] of 100 nM, an IC50 [5] of 2000 nM and an IC50 [2] of 700 nM. For the same molecule, the IC50 [3] was 2500 nM and the IC50 [4] was 4120 nM.

Work on `CCN(CC)C(C)(C)CCCC[C@H]1CC[C@H](N(C)S(=O)(=O)c2ccc(C(F)(F)F)cc2)CC1` yielded an IC50 [1] of 7000 nM, an IC50 [5] of over 100000 nM and an IC50 [2] of 4100 nM. It also gave an IC50 [3] of 1000 nM and an IC50 [4] of 4930 nM.

`C=CCN(C)CCCCCCOc1ccc2c(-c3ccc(Br)cc3)nn(C)c2c1` showed an IC50 [1] of 290 nM, an IC50 [5] of 3000 nM and an IC50 [2] of 2600 nM. It also gave an IC50 [3] of over 5000 nM and an IC50 [4] of 2300 nM.

For `O=C(c1ccc(Cl)cc1)N1CCC(=Cc2ccc(C3=NCCO3)cc2)CC1`, the IC50 [1] was 670 nM, the IC50 [5] was over 5000 nM and the IC50 [2] was 2500 nM. The IC50 [3] was over 5000 nM and the IC50 [4] was 1150 nM.

`C=CCN(C)CCCCC[C@H]1CC[C@H](N(C)C(=O)Oc2ccc(C(F)(F)F)cc2)CC1` gave an IC50 [1] of 50 nM, an IC50 [5] of 70 nM and an IC50 [2] of 1000 nM. For the same molecule, the IC50 [3] was 340 nM and the IC50 [4] was 140 nM.

`C=CCN(C)CCCCOc1ccc2c(-c3ccc(Br)cc3)nsc2c1` showed an IC50 [1] of 700 nM, an IC50 [5] of 250 nM and an IC50 [2] of 70 nM. The IC50 [3] was 200 nM and the IC50 [4] was 260 nM.

For `CCN(CCO)CCCCOc1ccc2c(-c3ccc(Br)cc3)nsc2c1`, the IC50 [1] was 700 nM, the IC50 [5] was 6500 nM and the IC50 [2] was 2300 nM. It also gave an IC50 [3] of 50 nM, a Ratio IC50 [6] of 10 and an IC50 [4] of 520 nM.

Work on `C=CCN(C)CCCCCCOc1ccc(-c2nsc3cc(Br)ccc23)cc1` yielded an IC50 [1] of 280 nM, an IC50 [5] of over 5000 nM and an IC50 [2] of 10000 nM. The IC50 [3] was 550 nM, the Ratio IC50 [6] was 40 and the IC50 [4] was 20300 nM.

Molecule `CN(C/C=C/COc1ccc(C(=O)c2ccc(Br)cc2)cc1)C1CC1` has an IC50 [1] of 180 nM, an IC50 [5] of 1500 nM and an IC50 [2] of 260 nM. The IC50 [3] was 200 nM and the IC50 [4] was 270 nM.

For `CCN(CCO)CCCCC[C@H]1CC[C@H](N(C)S(=O)(=O)c2ccc(C(F)(F)F)cc2)CC1`, the IC50 [1] was 270 nM, the IC50 [5] was 1600 nM and the IC50 [2] was 3000 nM. It also gave an IC50 [4] of 450 nM.

`CCN(CC)CCCCC[C@H]1CC[C@H](N(C)S(=O)(=O)c2ccc(C(F)(F)F)cc2)CC1` gave an IC50 [1] of 3600 nM, an IC50 [5] of 2400 nM and an IC50 [2] of 1000 nM. For the same molecule, the IC50 [3] was 600 nM and the IC50 [4] was 2440 nM.

`C=CCN(C)CCCCCCOc1ccc2c(-c3ccc(Br)cc3)nsc2c1` gave an IC50 [1] of 70 nM, an IC50 [5] of 340 nM and an IC50 [2] of 950 nM. For the same molecule, the IC50 [3] was 230 nM and the IC50 [4] was 160 nM.

For `CN([C@H]1CC[C@H](CCCCCN(CCO)CCO)CC1)S(=O)(=O)c1ccc(C(F)(F)F)cc1`, the IC50 [1] was 1500 nM, the IC50 [5] was 2700 nM and the IC50 [2] was 1500 nM. The IC50 [3] was 400 nM and the IC50 [4] was 720 nM.

`C=CCN(C)Cc1ccc(-c2ccc(C(=O)c3ccc(Br)cc3)cc2)cc1` showed an IC50 [1] of 320 nM, an IC50 [5] of 600 nM and an IC50 [2] of 250 nM. The IC50 [3] was 50 nM, the Ratio IC50 [6] was 5 and the IC50 [4] was 250 nM.

Molecule `CCN(CC#Cc1ccc2c(-c3ccc(Br)cc3)nsc2c1)CCO` has an IC50 [1] of 300 nM, an IC50 [5] of 2300 nM and an IC50 [2] of 550 nM. The IC50 [3] was 800 nM and the IC50 [4] was 4600 nM.
